Source: PubChem
ABCG2 block: inhibitors of human ABCG2 transporter, ABCB1 counter-screen | IgMXP3 cells, JC-1 efflux, flow cytometry | AID 1325 | inhibition, % at 6.6 µM | 0.1% of 190,000 active;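 active = inhibition above 80%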
Target sequence (Q9UNQ0 whole entry, looked up): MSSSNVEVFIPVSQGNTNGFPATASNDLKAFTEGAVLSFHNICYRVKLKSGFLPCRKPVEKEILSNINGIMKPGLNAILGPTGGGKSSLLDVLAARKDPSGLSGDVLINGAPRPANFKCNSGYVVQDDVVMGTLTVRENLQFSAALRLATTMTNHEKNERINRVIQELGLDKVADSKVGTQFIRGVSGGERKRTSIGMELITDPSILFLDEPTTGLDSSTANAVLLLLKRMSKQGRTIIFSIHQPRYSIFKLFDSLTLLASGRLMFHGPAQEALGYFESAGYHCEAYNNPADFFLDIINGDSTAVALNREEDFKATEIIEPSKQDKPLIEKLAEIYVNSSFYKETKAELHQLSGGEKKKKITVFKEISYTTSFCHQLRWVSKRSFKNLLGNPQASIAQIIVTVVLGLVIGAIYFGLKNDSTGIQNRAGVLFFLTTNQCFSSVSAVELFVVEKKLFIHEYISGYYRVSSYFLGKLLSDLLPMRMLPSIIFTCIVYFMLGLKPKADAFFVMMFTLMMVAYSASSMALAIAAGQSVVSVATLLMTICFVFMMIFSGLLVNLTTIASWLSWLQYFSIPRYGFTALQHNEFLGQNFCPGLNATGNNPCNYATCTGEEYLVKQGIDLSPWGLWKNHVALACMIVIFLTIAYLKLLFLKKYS
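material = IgMXP3 (ABCG2) plus far-red-tagged CCRF-Adr (ABCB1) cells | amount = 3 million cells/mL, equal mix of both lines | also added = JC-1 transporter substrate | dosing = one concentration, 6.6 µM final | schedule = 10 min at 25 °C | measured by = flow cytometric JC-1 green MFI at 530 nm | read-out basis = percent efflux inhibition, scaled nicardipine 100% to DMSO 0%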
MEKK2 WT-MEK5: raises or lowers MEK5 binding to wildtype human MEKK2 PB1 domain | binding response (% of control), % at 10 µM | Q9Y2U5 | bead flow cytometry, Alexa488-MEK5 binding to MEKK2 WT; actives lie on both sides | 1.1% of 290,000 active; in the data active = binding response below about 67% or above about 130%
WT yeast gro inh: growth inhibition of WT yeast, mitochondrial fusion screen. inhibition, % at 10 µM. mitochondrial fusion phenotypic screen, WT strain. 2.1% of 190,000 active; in the data active = inhibition above about 58%; tested in S. cerevisiae
ABCB1 inh: human ABCB1 inhibition, ABCG2 as counter-screen. P08183. CCRF-Adr cells, JC-1 efflux, flow cytometry. inhibition, % at 6.6 µM. 0.067% of 190,000 active; in the data active = inhibition above about 40%;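 note: higher value means more JC-1 retained so stronger ABCB1 efflux block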
MEKK3 PB1 HTS: modulators (inhibitors or enhancers) of MEK5 binding to human MEKK3 PB1 domain. Q99759. bead-based flow cytometry, Alexa488-MEK5 binding to MEKK3; actives lie on both sides; 0 = blocked by unlabeled MEK5, 100 = vehicle. binding response (% of control), % at 10 µM. 1.4% of 290,000 active. AID 1529;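 active = binding response more than 3 SD above or below the average of its plate-row segment, actives on both sides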;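 note: Alexa488 bead fluorescence after subtracting the streptavidin-only scavenger bead signal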
MEKK2 mut-MEK5: signal of MEK5 binding to mutant human MEKK2 PB1 domain | bead flow cytometry, Alexa488-MEK5 binding to MEKK2 mutant | percent response, % at 10 µM | 0.35% of 290,000 active; in the data active = percent response above about 24%, passing the limit was not always enough
MEKK2wt confirm: raises or lowers MEK5 binding to wildtype human MEKK2, retest; shares compounds with MEKK3 PB1 HTS; bead flow cytometry, Alexa488-MEK5 binding to MEKK2 WT; actives lie on both sides; binding response (% of control), % at 10 µM; 2.4% of 5,900 active; AID 1892; in the data active = binding response below about 16% or above about 210%; inactive = in between
MEKK2mut-MEK5: signal of MEK5 binding to mutant human MEKK2, retest | shares compounds with MEKK3 PB1 HTS | bead flow cytometry, Alexa488-MEK5 binding to MEKK2 mutant | percent response, % at 10 µM | 2% of 5,900 active | AID 1893; in the data active = percent response mostly above about 71%, no sharp cut-off; inactive = mostly below about 38%;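 note: higher means compound restores mutant binding toward wildtype level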
MEKK3-MEK5 inh: confirmation of inhibitors of MEK5 binding to human MEKK3; shares compounds with MEKK3 PB1 HTS; bead flow cytometry, Alexa488-MEK5 binding to MEKK3; stronger effect = lower value; binding response (% of control), % at 10 µM; 1.8% of 5,900 active; AID 1894;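 active = binding response below 72% of control, or above a set upper limit, though filed actives all read lower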
Hits are given with their value; i = inactive; ? = inconclusive; nt = not tested or not shown; [ ] = another dose, or the depositor's remark. This is a sample that favours compounds with a hit; in the whole collection about 3.5% have one here.

SMILES | ABCG2 block | MEKK2 WT-MEK5 | WT yeast gro inh | ABCB1 inh | MEKK3 PB1 HTS | MEKK2 mut-MEK5 | MEKK2wt confirm | MEKK2mut-MEK5 | MEKK3-MEK5 inh
COCc1ccc(CN2CCC(C(=O)Nc3cccc(-c4cccc(Cl)c4)c3)CC2)o1 | nt | 177 | nt | nt | i | 25 | i | i | i
O=C(NCc1ccc(F)cc1)C1CCC(CNS(=O)(=O)c2cccs2)CC1 (stereo not drawn) | nt | i | nt | nt | i | i | nt | nt | nt
Cc1ccccc1CC(=O)N1CC(C)OC(C)C1 (stereo not drawn) | nt | i | nt | nt | i | i | nt | nt | nt
Cc1noc(C)c1COc1ccc(C(=O)OCc2nnc(-c3ccc(Cl)cc3)o2)cc1 | i | 2.0[inhibitor] | i | i | 2.0[inhibitor] | i | i | i | i
CCCC(=O)c1ccc(O)cc1O | nt | i | nt | nt | i | i | nt | nt | nt
COc1ccc2c(c1)c(C(=O)N/N=C/c1ccc(OC)c(OC)c1)c(C)n2C | i | i | i | i | 152 | i | i | i | i
O=C(OCC1COc2ccccc2O1)c1c(F)cccc1F (stereo not drawn) | i | i | i | i | 66.0[inhibitor] | i | i | i | i
Cc1nc2ccccc2nc(=O)c1NNc1ccccc1 | i | i | i | i | 51.0[inhibitor] | i | i | i | i
COc1ccc(-c2nn(-c3ccccc3)cc2/C=N/N=C(N)N)cc1OC | i | 148.0 | i | i | i | i | i | i | i
CCN(CC)S(=O)(=O)c1cccc(NC(=O)COC(=O)CCC(=O)c2ccc(F)cc2)c1 | i | i | i | i | i | i | nt | nt | nt
CCOc1cc(/C=C2/SC(=S)N(Cc3ccccc3)C2=O)ccc1O | nt | 61.0[inhibitor] | nt | nt | i | i | i | i | i
O=C(/C(=C/O)N=Nc1ccccc1)c1ccncc1 | i | i | i | i | i | i | nt | nt | nt
CCN1/C(=N\N)c2cccc3cccc1c23 | i | -8.0 | i | i | 58[inhibitor] | i | i | i | i
COc1ccccc1N(CC(=O)NC(C)(C)C)S(=O)(=O)c1cccs1 | i | i | i | i | i | i | nt | nt | nt
Cc1ccc(S(=O)(=O)N2CCN(C(C)CC(=O)O)CC2)cc1 (stereo not drawn) | i | 3.0[inhibitor] | i | i | 3.0[inhibitor] | i | i | i | i
COc1ccccc1C(=O)NCC(=O)OC(C)C(=O)NC(=O)NC1CCCCC1 (stereo not drawn) | i | i | i | i | i | i | nt | nt | nt
COc1ccc(C(CCN2CCN(c3ccccc3)CC2)c2c(O)cc(OC)cc2OC)cc1 (stereo not drawn) | nt | 135.0 | nt | nt | i | i | i | i | i
Cc1ccc2nc(Cl)c3cc(C(=O)N(CCN(C)C)Cc4ccco4)sc3c2c1 | i | 149.0 | i | i | i | i | i | i | i
CC(C)CN1CCNC(=O)C1CC(=O)NCc1cnn(-c2cccc(F)c2)c1 (stereo not drawn) | i | 138 | i | i | i | i | i | i | i
Cc1ccc(NC(=O)CC2Oc3ccccc3NC2=O)c(C)c1 (stereo not drawn) | i | i | i | i | i | i | nt | nt | nt
OC(CNCC1CCCO1)COc1ccc(OCC(O)CNCC2CCCO2)cc1 (stereo not drawn) | i | i | i | i | i | i | nt | nt | nt
O=c1cc2oc3cc(O)c(O)cc3c(-c3ccccc3O)c-2cc1O | nt | i | nt | nt | i | i | nt | nt | nt
COc1cc2c(cc1O)CC[n+]1cc3c(OC)c(OC)ccc3cc1-2 | i | i | i | i | i | i | nt | nt | nt
CCOCCCN(C)C1CCN(S(=O)(=O)c2csc(C(N)=O)c2)CC1 | nt | i | nt | nt | i | i | nt | nt | nt
O=C(NN=C1CCCCCC1)c1ccc2c(c1)OCO2 | i | i | i | i | i | i | nt | nt | nt
SMILES | ABCG2 block | MEKK2 WT-MEK5 | WT yeast gro inh | ABCB1 inh | MEKK3 PB1 HTS | MEKK2 mut-MEK5 | MEKK2wt confirm | MEKK2mut-MEK5 | MEKK3-MEK5 inh
Cc1cccc(/C=N/n2c(C3CCCCC3)n[nH]c2=S)c1 | nt | i | nt | nt | i | i | nt | nt | nt
COc1ccc(/C(C#N)=C/c2ccccn2)cc1 | nt | i | nt | nt | i | i | nt | nt | nt
Cc1ccccc1NC(=O)c1c(C)nc(SCC(=O)OCc2ccccc2)c(C#N)c1-c1ccc(F)cc1 | i | i | i | i | 144.0 | i | i | i | i
Cc1cc(OCCCn2ccnc2)ccc1[N+](=O)[O-] | nt | i | nt | nt | i | i | nt | nt | nt
Cc1ccc(Nc2c(-c3ccccc3O)nc3ncccn23)cc1 | nt | i | nt | nt | 130 | i | i | i | i
CCOC(=O)C1=C(CC)OC(N)=C(C#N)C1c1cccs1 (stereo not drawn) | i | i | i | i | 74[inhibitor] | i | i | i | i
CCSc1nnc(-c2sc3nnc(-c4ccccc4)c(-c4ccccc4)c3c2N)o1 | i | 70[inhibitor] | i | i | i | i | i | i | i
Cc1cc(/C=C2\NC(=S)N(C)C2=O)ccc1N1CCCC1 | i | i | i | i | i | i | nt | nt | nt
COc1nc(N(C)C)nc(-n2nnc(C(C)=O)c2C)n1 | i | 1.0[inhibitor] | i | i | 2.0[inhibitor] | i | i | i | i
CC(=O)Nc1ccc(Sc2ncnc3scc(-c4ccccc4)c23)cc1 | i | i | 79 | i | 128 | i | i | i | i
CCCCNS(=O)(=O)c1ccc2nc(SCC(=O)c3ccccc3OC)[nH]c2c1 | i | i | i | i | 75[inhibitor] | i | i | i | i
COc1ccc(NC(=O)/C(C#N)=C/c2cc(C)n(-c3ccc(N4CCOCC4)c([N+](=O)[O-])c3)c2C)cc1 | i | i | i | i | 132.0 | i | i | i | i
CC(=O)N1CCN(Cc2nc3cc([N+](=O)[O-])ccc3n2C)CC1 | nt | i | nt | nt | i | i | nt | nt | nt
CCOc1ccccc1NC(=S)N1C2CCC1CC(NC(=O)NC13CC4CC(CC(C4)C1)C3)C2 (stereo not drawn) | i | i | i | i | 72[inhibitor] | i | i | i | i
O=C(Nc1cccc(Cl)c1)NC1CC2CCC(C1)N2Cc1cccs1 (stereo not drawn) | i | i | i | i | i | i | nt | nt | nt
COc1cc(O)c(C(CCN2CCOCC2)c2ccc3c(c2)OCO3)c(OC)c1 (stereo not drawn) | nt | i | nt | nt | i | i | nt | nt | nt
O=C(COC(=O)c1ccccc1Nc1cccc(C(F)(F)F)c1)NCc1ccco1 | i | ? | i | i | ? | i | nt | nt | nt
Cc1ccc(NC(=O)c2c([N+](=O)[O-])c(C(C)(C)C)nn2C)c(C)c1 | i | i | i | i | 137 | i | i | i | i
C=CCn1c(SCCN2CCCC2)nc2c([nH]c3ccccc32)c1=O | i | i | i | i | 50.0[inhibitor] | i | i | i | i
CCN(CCCNC(=O)CCn1c(=O)[nH]c2ccccc2c1=O)c1ccccc1 | i | 44[inhibitor] | i | i | 34[inhibitor] | i | i | i | i
COC(=O)c1ccc(OC(=O)c2cccnc2)cc1 | i | i | i | i | 128.0 | i | i | i | i
